Assay results taken from ChEMBL document CHEMBL4177580, “New 5-HT1A, 5HT2A and 5HT2C receptor ligands containing a picolinic nucleus: Synthesis, in vitro and in vivo pharmacological evaluation” (Bioorg Med Chem, 2017).

Columns and labels:
[1] = biological target: T1, Adrenergic receptor alpha-1 (Rattus norvegicus, UniProt P15823+P23944+P43140); assay: Displacement of [3H]prazosin from adrenergic alpha1 receptor in rat cerebral cortex
T1 sequence (P15823 whole entry): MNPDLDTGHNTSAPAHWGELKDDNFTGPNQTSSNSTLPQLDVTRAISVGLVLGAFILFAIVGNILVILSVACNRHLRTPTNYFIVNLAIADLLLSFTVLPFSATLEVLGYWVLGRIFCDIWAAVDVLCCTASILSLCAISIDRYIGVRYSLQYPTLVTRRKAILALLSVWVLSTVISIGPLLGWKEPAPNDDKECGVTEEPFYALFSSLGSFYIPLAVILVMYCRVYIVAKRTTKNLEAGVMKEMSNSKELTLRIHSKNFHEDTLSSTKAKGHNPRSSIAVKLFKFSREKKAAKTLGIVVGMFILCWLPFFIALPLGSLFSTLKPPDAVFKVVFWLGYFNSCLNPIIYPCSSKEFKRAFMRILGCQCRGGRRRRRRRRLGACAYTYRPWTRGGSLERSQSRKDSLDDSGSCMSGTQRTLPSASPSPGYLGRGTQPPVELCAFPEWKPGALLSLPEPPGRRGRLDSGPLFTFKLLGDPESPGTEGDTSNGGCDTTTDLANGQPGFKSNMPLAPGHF
T1 sequence (P23944 whole entry): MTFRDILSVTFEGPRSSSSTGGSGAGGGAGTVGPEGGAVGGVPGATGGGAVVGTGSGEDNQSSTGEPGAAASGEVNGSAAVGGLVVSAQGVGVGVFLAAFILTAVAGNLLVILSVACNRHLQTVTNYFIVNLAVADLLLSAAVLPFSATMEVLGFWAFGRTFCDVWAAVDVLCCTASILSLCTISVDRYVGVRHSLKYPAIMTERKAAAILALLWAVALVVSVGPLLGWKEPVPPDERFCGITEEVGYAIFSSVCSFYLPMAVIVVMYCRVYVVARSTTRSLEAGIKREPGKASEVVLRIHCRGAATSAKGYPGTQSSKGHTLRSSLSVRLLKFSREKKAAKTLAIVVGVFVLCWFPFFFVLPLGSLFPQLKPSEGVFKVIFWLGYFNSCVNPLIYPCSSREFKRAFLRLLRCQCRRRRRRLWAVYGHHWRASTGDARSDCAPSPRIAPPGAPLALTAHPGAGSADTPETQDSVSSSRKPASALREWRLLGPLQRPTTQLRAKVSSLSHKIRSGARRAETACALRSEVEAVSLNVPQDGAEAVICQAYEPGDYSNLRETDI
T1 sequence (P43140 whole entry): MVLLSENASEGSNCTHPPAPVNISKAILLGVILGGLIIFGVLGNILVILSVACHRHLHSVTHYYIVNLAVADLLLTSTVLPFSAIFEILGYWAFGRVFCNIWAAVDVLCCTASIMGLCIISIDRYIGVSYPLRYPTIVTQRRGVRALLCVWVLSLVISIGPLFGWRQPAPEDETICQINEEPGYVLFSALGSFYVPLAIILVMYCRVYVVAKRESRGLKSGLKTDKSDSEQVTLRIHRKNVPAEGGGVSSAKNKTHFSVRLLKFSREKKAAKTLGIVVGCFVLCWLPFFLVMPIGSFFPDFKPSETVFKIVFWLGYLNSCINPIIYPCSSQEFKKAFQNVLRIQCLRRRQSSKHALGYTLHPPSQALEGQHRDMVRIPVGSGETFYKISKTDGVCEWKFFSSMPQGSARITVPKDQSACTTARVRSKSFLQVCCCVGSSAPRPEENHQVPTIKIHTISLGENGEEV

Mus musculus = assay: Toxicity in Swiss albino mouse assessed as reduction in spontaneous locomotor activity at 60 mg/kg, ip dosed 60 mins before test and measured after 6 mins; format: organism-based; conditions: in vivo, 0.1 h
Procedure, shortened: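 Spontaneous locomotion: mice dosed i.p. 60 min before being placed individually in an actometer for 30 min. Distance travelled read at 6 and 30 min. Cages cleaned with 70% ethanol between animals. One-way ANOVA with Dunnett's; mean ± SEM of one experiment.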

Rattus norvegicus = assay: In-vivo 5-HT1A receptor antagonist activity in Wistar rat assessed as reduction in 8-OH-DPAT-stimulated induction of lower lip retraction by measuring lower lip retraction score at 30 mg/kg, ip dosed 15 mins before test (reference value: 2.875 +/- 0.08183)

- Ki [1]: 31 nM
SMILES: O=C(NCCN1CCN(c2ccc(Cl)c(Cl)c2)CC1)c1ccccn1
- Activity (Mus musculus): Toxic
- Activity_index (Rattus norvegicus): 2.3
